Many of the other results were omitted from the sample, so hits are more common in it than they were.
T cruzi intra = blocks T. cruzi growth inside host cells | activity score (inhibition), % at 5.01 µM | 22,000 tested, 4.9% active | intracellular Trypanosoma cruzi in host cells, plate reader; in the data active = activity score above about 55%;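 note: parasites and compound incubated about four days before reading; 0% = median of neutral control wells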
INS-1E rescue = preserves ATP levels in cytokine-treated INS-1E cells | INS-1E cytokine-induced death, ATP luminescence, 48 h; normalised: neutral wells 0, positive control 100 | protection from cytokine-induced ATP loss, % at 10 µM | 20,000 tested, 0.1% active;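 active = mean replicate protection from cytokine-induced ATP loss at least 50% and at least 75% of replicates each reaching 50%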
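Assay system – rat INS-1E insulinoma cell line · Quantity – 8000 cells per well · Buffer or medium – RPMI without phenol red, 5% FBS · Schedule – 48 h co-treatment, 10 min post-lysis read · Technique – luminescent ATP assay (CellTiter-Glo)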
A1 apoptosis 2 = A1 inhibition read as caspase activation. MEF A1-2A-BIM cells, caspase-Glo luminescence, 3 h; percent of clofoctol response, DMSO zero. caspase activation, % (concentration not given with the values). 24,000 tested, under 10 active. AID 2465; in the data active = caspase activation above about 5.9%
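Test system – A1-2A-BIM-expressing MEF cells · Input – 2500 cells/well · Medium – RPMI-1640 growth medium with 10% FBS · Compound dosing – 50 nL pinned compound · Timing – 3 h compound exposure at 37 °C · Technique – Caspase-Glo luminescence (DEVD substrate) · Evaluation – Caspase-3/7 activity from luminescence increase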
* = called active by the depositor; ? = inconclusive; . = not tested or not shown.

SMILES | T cruzi intra | INS-1E rescue | A1 apoptosis 2
C[C@@H]1CN([C@@H](C)CO)C(=O)Cc2cc(NC(=O)Nc3ccc(C(F)(F)F)cc3)ccc2O[C@H]1CN(C)Cc1ccccc1 | . | . | 0
C[C@H]1CN([C@@H](C)CO)C(=O)Cc2cc(NS(=O)(=O)c3ccc(Cl)cc3)ccc2O[C@@H]1CN(C)CC1CCCCC1 | 53 | -12 | 0
O=C(NO)c1ccc(C(=O)N/N=C/c2cc(Br)cc([N+](=O)[O-])c2O)cc1 | 19 | 8 | -4
COc1ccc(S(=O)(=O)Nc2ccc3c(c2)CC(=O)N([C@H](C)CO)C[C@@H](C)[C@@H](CN(C)Cc2ccc(Cl)c(Cl)c2)O3)cc1 | 55* | -12 | -1
C[C@@H]1CN([C@H](C)CO)C(=O)c2cccc(NC(=O)c3ccncc3)c2O[C@@H]1CN(C)C(=O)Nc1ccccc1 | -22 | 1 | 1
Cc1ccc(S(=O)(=O)N(C)C[C@@H]2Oc3ncc(C#Cc4ccc(F)cc4)cc3C(=O)N([C@H](C)CO)C[C@@H]2C)cc1 | 59* | . | .
C[C@@H]1CN([C@@H](C)CO)C(=O)c2cccc(NC(=O)Nc3ccccc3)c2O[C@H]1CN(C)Cc1ccc(C(=O)Nc2ccccc2N)cc1 | 49 | 8 | 0
C[C@H]1CN([C@@H](C)CO)C(=O)Cc2cc(NC(=O)C3CC3)ccc2O[C@@H]1CN(C)Cc1ccc(C(F)(F)F)cc1 | 74* | 0 | 0
C[C@H]1CCCCO[C@H](CN(C)C(=O)NC2CCCCC2)[C@@H](C)CN([C@@H](C)CO)C(=O)c2cc(NC(=O)Nc3ccc(C(F)(F)F)cc3)ccc2O1 | . | . | 0
COc1ccc(S(=O)(=O)Nc2ccc3c(c2)CC(=O)N([C@H](C)CO)C[C@@H](C)[C@@H](CN(C)S(=O)(=O)c2ccc(OC)cc2)O3)cc1 | 67* | 8 | 0
C=CCN1C(=O)[C@]2(O[C@H](CCO)[C@@H]([Si](C)(C)c3ccc(OC)cc3)[C@@H]2C)c2cc(I)ccc21 | . | . | 9.0*
C=CCC/C=N/NC(=O)CCCCCC(=O)O | -15 | -1 | 0
C[C@@H]1CN([C@H](C)CO)C(=O)c2cccc(NC(=O)c3nc4ccccc4s3)c2O[C@@H]1CN(C)CC1CCCCC1 | 13 | -48 | .
C[C@H](CO)N1C[C@H](C)[C@H](CN(C)Cc2ccc(C(F)(F)F)cc2)Oc2ccc(NC(=O)Cc3cn(C)c4ccccc34)cc2C1=O | 34 | . | -1
C[C@@H]1CN([C@H](C)CO)C(=O)Cc2cc(N(C)C)ccc2O[C@H]1CN(C)Cc1ccc(C(=O)Nc2ccccc2N)cc1 | 69* | 18 | .
C[C@H](CO)N1C[C@H](C)[C@H](CN(C)C(=O)NC2CCCCC2)Oc2ncc(-c3cccc(C(F)(F)F)c3)cc2C1=O | ? | . | 7.1*
C[C@@H]1CN([C@H](C)CO)C(=O)c2cc(NC(=O)Nc3ccc(C(F)(F)F)cc3)ccc2O[C@@H]1CN(C)C(=O)Nc1ccc(C(F)(F)F)cc1 | 41 | -15 | .
COc1ccc(COC[C@]23N=C4Sc5ccc([N+](=O)[O-])cc5C(=O)N4[C@H](c4ccccc4O2)[C@H]3CO)cc1 | . | . | 0
C[C@@H]1CN([C@H](C)CO)C(=O)c2cccc(NC(=O)Nc3ccc4c(c3)OCO4)c2O[C@H]1CN(C)Cc1ccc(C(F)(F)F)cc1 | 9 | -7 | 0
O=C(NO)c1ccc(C(=O)N/N=C/c2ccc(O)cc2Br)cc1 | -14 | 12 | -3
O=C(CCCCCCC(=O)Nc1ccccc1O)N/N=C/c1cccc(B(O)O)c1 | -6 | -8 | 0
C[C@@H]1CCCCO[C@H](CN(C)C(=O)Nc2ccc3c(c2)OCO3)[C@@H](C)CN([C@H](C)CO)C(=O)c2cc(NC(=O)Nc3ccc(C(F)(F)F)cc3)ccc2O1 | 76* | -35 | .
COc1ccc([C@@H]2C=C(C(=O)NCc3ccccc3)O[C@H](OCc3ccc(CO)cc3)C2)cc1 | . | . | 0
C[C@@H]1CN([C@H](C)CO)C(=O)Cc2cc(NC(=O)Cc3ccccc3)ccc2O[C@@H]1CN(C)Cc1ccc(-c2ccccc2)cc1 | 72* | -62 | 1
COC(=O)c1ccc(/C=N/NC(=O)c2cccc(C(=O)NO)c2)cc1 | -12 | -12 | -5
SMILES | T cruzi intra | INS-1E rescue | A1 apoptosis 2
C[C@H](CO)N1C[C@H](C)[C@@H](CN(C)Cc2ccncc2)Oc2c(NC(=O)c3nc4ccccc4s3)cccc2C1=O | 27 | -12 | -3
C=CCNC(=O)[C@@H]1[C@H]2C(=O)O[C@H](c3ccccc3)[C@H](c3ccccc3)N2[C@H](c2ccc(OCCO)cc2)[C@@]12C(=O)Nc1ccccc12 | . | . | -1
C[C@@H]1CN([C@@H](C)CO)C(=O)c2cccc(NS(=O)(=O)c3ccc(Cl)cc3)c2O[C@@H]1CN(C)Cc1ccc(C(=O)Nc2ccccc2N)cc1 | 39 | 35 | .
O=C(NO)c1cccc(C(=O)N/N=C/c2cc(Br)cs2)c1 | -25 | 10 | .
O=C(CCCCCC(=O)Nc1ccccc1O)N/N=C/c1cc(Br)cs1 | 4 | 15 | -1
C[C@@H]1CCCCO[C@@H](CN(C)Cc2ccccc2)[C@@H](C)CN([C@H](C)CO)C(=O)c2cc(NC(=O)Nc3ccc(F)cc3)ccc2O1 | 62* | -13 | .
Cc1ccsc1/C=N/NC(=O)c1cccc(C(=O)NO)c1 | -16 | 1 | -3
O=C(NO)c1ccc(C(=O)N/N=C/c2ccccc2O)cc1 | -31 | 9 | -1
C[C@H](CO)N1C[C@H](C)[C@H](CN(C)Cc2ccc3c(c2)OCO3)Oc2c(NC(=O)Nc3ccc(C(F)(F)F)cc3)cccc2C1=O | 62* | -51 | 0
COc1ccc(CN(C)C[C@@H]2Oc3c(NC(=O)c4ccncc4)cccc3C(=O)N([C@H](C)CO)C[C@H]2C)cc1 | 76* | 4 | 1
C[C@@H]1CN([C@H](C)CO)C(=O)Cc2cc(NS(=O)(=O)c3ccc(Cl)cc3)ccc2O[C@@H]1CN(C)S(=O)(=O)c1ccc(F)cc1 | 67* | 3 | .
C[C@H]1CCCCO[C@H](CN(C)C(=O)Nc2ccc(C(F)(F)F)cc2)[C@@H](C)CN([C@@H](C)CO)C(=O)c2cc(NC(=O)Nc3ccc(F)cc3)ccc2O1 | . | . | -1
Cc1ncc(CO)c(/C=N/NC(=O)CCCCCCC(=O)Nc2ccccc2O)c1O | -4 | 2 | -1
O=C(N/N=C/c1ccoc1)c1ccccn1 | -4 | -1 | .
C[C@@H]1CN([C@@H](C)CO)C(=O)c2cccc(NC(=O)Nc3ccc(F)cc3)c2O[C@@H]1CN(C)Cc1ccc(Cl)c(Cl)c1 | 21 | -71 | -2
C[C@@H]1CN([C@H](C)CO)C(=O)c2cccc(NC(=O)c3ccncc3)c2O[C@@H]1CN(C)Cc1ccncc1 | -22 | 12 | 0
Cc1noc(C)c1S(=O)(=O)N(C)C[C@H]1Oc2ccc(NC(=O)Nc3ccc(C(F)(F)F)cc3)cc2CC(=O)N([C@@H](C)CO)C[C@H]1C | 66* | 1 | -1
COc1cccc(OC)c1/C=N/NC(=O)CCCCCC(=O)NO | . | . | -1

Assay outcomes from PubChem BioAssay.
